# From PubChem BioAssay
# TAAR1 ag – agonists of human TAAR1; hit rate 0.99% among 360,000; CHO RD-HGA16 TAAR1, Fluo-8 calcium fluorescence; vehicle wells 0%, saturating PEA agonist 100%; AID 624467; activation, % at 3 µM;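 active means activation above the mean activation of all test compounds in the run plus 3 SD, cut at about 38% in these data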
# Target sequence (Q96RJ0 whole entry, looked up): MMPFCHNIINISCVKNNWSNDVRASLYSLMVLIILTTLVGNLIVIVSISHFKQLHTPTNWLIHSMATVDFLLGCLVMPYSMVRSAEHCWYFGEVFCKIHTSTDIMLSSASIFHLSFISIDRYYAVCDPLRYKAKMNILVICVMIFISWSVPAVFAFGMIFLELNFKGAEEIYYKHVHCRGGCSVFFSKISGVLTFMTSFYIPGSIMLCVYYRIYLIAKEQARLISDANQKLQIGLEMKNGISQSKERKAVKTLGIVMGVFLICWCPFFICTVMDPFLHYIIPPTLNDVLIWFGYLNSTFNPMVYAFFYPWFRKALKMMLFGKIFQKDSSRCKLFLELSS
#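 System: CHO RD-HGA16 cells carrying human TAAR1 plus Gα16; Incubation: 17-24 h seeding, 75 min 37 °C dye, 30 min RT; Measured by: Fluo-8 fluorescence, 5 s baseline then 140 s kinetic read; Control set: DMSO and PEA EC100; Replication: single well for each compound.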
# TAAR1 antag – antagonists of human TAAR1; Q96RJ0; CHO RD-HGA16 TAAR1, Fluo-8 calcium fluorescence, antagonist; inhibition, % at 3 µM; hit rate 1.5% among 360,000;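 active means inhibition above a per-plate cutoff, the mean inhibition of test compounds on that plate plus 3 SD, cut at about 49% in these data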;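 further: 0% = DMSO plus EC80 beta-PEA response and 100% = DMSO alone without agonist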
#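 Test system: hTAAR1-expressing CHO RD-HGA16 cells, Gα16-coupled; Probe or stimulus: EC80 β-phenethylamine stimulus; Compound dosing: single nominal final test compound concentration of 3 µM; Timing: 140 s kinetic read after compound, 140 s after agonist; Signal: Fluo-8 calcium-sensitive fluorescence; Measure: % inhibition of agonist calcium response; Controls: DMSO and EC80 PEA controls.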
# MPTP inh – permeability transition pore inhibition; inhibition, % at 10 µM; isolated mouse mitochondria, Ca2+ swelling absorbance, 30 min; hit rate 1.4% among 360,000; AID 602449;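 active means inhibition of 50% or more, scaled per plate between neutral and stimulator controls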;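 further: 0% = DMSO wells given calcium and 100% = 1 mM EGTA wells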
# GPR7 antag – antagonists of human GPR7 (neuropeptides B/W receptor 1). GPR7-expressing cells, fluorescence antagonist assay. inhibition, % at 4.4 µM. P48145. hit rate 1.1% among 290,000; in the data active means inhibition above about 16%, passing the limit was not always enough;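 further: cells stimulated with the agonist NPW; 0% = agonist with vehicle and 100% = vehicle without agonist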
# DAGLB inhibitor – diacylglycerol lipase beta (human) inhibition | inhibition, % at 5.17 µM | HEK293T DAGLB membrane lysate, EnzChek fluorogenic substrate | Q8NCG7 | hit rate 0.059% among 340,000 | AID 504411; in the data active means inhibition above about 34%;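 further: 0% = enzyme with vehicle and 100% = wells lacking enzyme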
# Rh123 counter – mitochondrial membrane potential, counter-screen; shares compounds with MPTP inh; isolated mitochondria, Rhodamine 123 fluorescence; inhibition, % at 10 µM; hit rate 78% among 5,000; AID 624504; in the data active means inhibition above about 22%;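 further: 0% = DMSO vehicle and 100% = positive control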
# TAAR1 ag conf – human TAAR1 agonism, confirmed | AID 651783 | hit rate 82% among 2,400 | CHO RD-HGA16 TAAR1, Fluo-8 calcium fluorescence; scaled: DMSO 0%, maximal phenethylamine 100% | shares compounds with TAAR1 ag | activation, % at 3 µM;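 active means activation above a cutoff set at the run's mean compound activation plus 3 SD, cut at about 39% in these data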
# Ga16 nonsel ag – nonselective agonist in parental cells, TAAR1 agonist counter-screen; shares compounds with TAAR1 ag; CHO-Ga16 parental, Fluo-8 calcium fluorescence; normalized to maximal ATP response, DMSO zero; activation, % at 3 µM; hit rate 50% among 2,400; AID 651787;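 active means activation above the run cutoff, the mean activation over all tested wells plus 3 SD, cut at about 12% in these data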;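 further: 0% = DMSO wells and 100% = maximal ATP response on the peak over basal ratio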
# TAAR1 desens – TAAR1 response desensitization, agonist counter-screen; shares compounds with TAAR1 ag; CHO RD-HGA16 hTAAR1, Fluo-8 calcium, beta-PEA response inhibition; inhibition, % at 3 µM; hit rate 46% among 2,400; AID 651951;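 active means inhibition above the run cutoff, the mean inhibition of all test compounds plus 3 SD, cut at about 49% in these data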;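 further: beta-PEA stimulus applied at its EC80; loss of beta-PEA calcium signal after compound pretreatment read as receptor desensitization; 0% = DMSO with beta-PEA at EC80 and 100% = DMSO alone without agonist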
# Ga16 antag count – nonselective Ga16 antagonism, counter-screen; inhibition, % at 3 µM; CHO-Ga16 ATP-induced calcium, Fluo-8 fluorescence; AID 651952; hit rate 39% among 2,400; shares compounds with TAAR1 ag;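 active means inhibition above the plate's mean compound inhibition plus 3 SD, computed per plate, cut at about 22% in these data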;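 further: 0% = EC80 ATP with DMSO and 100% = DMSO wells without ATP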
# * marks the source's active call; other numbers are inactive results; x = no result given. The list is not random: actives were taken first. Their share in the collection is about 4%.
SMILES,TAAR1 ag,TAAR1 antag,MPTP inh,GPR7 antag,DAGLB inhibitor,Rh123 counter,TAAR1 ag conf,Ga16 nonsel ag,TAAR1 desens,Ga16 antag count
O=C(NCCCN1CCCC1=O)Nc1cc(Cl)ccc1Cl,3.5,-16.6,-0.5,-4.7,-2.6,x,x,x,x,x
Cc1cccc(C)c1-n1nnnc1C1(C)CCC(=O)N1CC1CCCCC1 (centres undefined),1.6,-21.6,0.2,x,x,x,x,x,x,x
CCN(CC)c1ccc(C=C2SC(=S)NC2=O)cc1,120.3*,105.3*,63.6*,x,-78.5,78.4*,97.1*,104.0*,100.8*,97.6*
C1CCC(C(CC2CCCCN2)C2CCCCC2)CC1 (centres undefined),39.7*,32.3,81.5*,24.8,7.5,-10.1,58.2*,35.2*,24.1,21.5*
CC1=CC2=NC(=O)/C(=C/c3cccs3)C(=N)N2O1,3.1,-33.5,1.1,-4.8,-2.4,x,x,x,x,x
COc1ccccc1NS(=O)(=O)c1cccc(NC(=O)Nc2ccc(Cl)cc2)c1,56.2*,76.2*,82.8*,-4.8,-1.0,71.8*,45.9*,19.2*,93.0*,58.0*
O=C(CCc1c[nH]c2ccccc12)N1CCN(S(=O)(=O)c2ccc([N+](=O)[O-])cc2)CC1,4.4,2.6,-2.4,x,1.5,x,x,x,x,x
CCOC(=O)c1ccc(NC(=S)NCCc2ccccc2F)cc1,70.2*,36.7,78.0*,-6.2,-8.4,88.7*,88.6*,10.9,86.0*,33.4*
COc1cc(OC)cc(C(=O)NC(=S)NNC(=O)[C@H]2C[C@@H]2c2ccccc2)c1,173.7*,107.1*,82.5*,-8.5,1.4,-2.0,113.0*,101.7*,89.3*,65.0*
O=S(=O)(NCc1ccccc1)c1cc(Br)ccc1Br,-0.2,-15.1,x,x,x,x,x,x,x,x
COc1cc(C(=O)C(=O)N2CCN(c3ccccc3)CC2)cc2ccccc12,2.1,-17.3,0.1,x,x,x,x,x,x,x
COc1ccc(/C=C2/SC(=O)N(CCNC(=O)C3COc4ccccc4O3)C2=O)cc1 (centres undefined),14.0,16.0,6.4,-0.6,-3.5,x,x,x,x,x
CCCCNC(=O)C1C(c2ccc(OC)cc2)=Nc2ccccc2N1C(=O)c1ccncc1 (centres undefined),4.3,-14.3,-2.3,x,x,x,x,x,x,x
O=c1[nH]c(=O)n(Cc2ccco2)c2c1C(C(F)(F)F)(C(F)(F)F)N=C(CCC1CCCCC1)N2,58.5*,25.9,70.5*,-5.9,-2.9,89.7*,37.8*,21.4*,56.4*,34.9*
O=c1[nH]c2ccc(NC(=S)Nc3ccc(Cl)cc3)cc2[nH]1,53.2*,8.2,56.1*,14.4,-0.5,102.8*,57.7*,10.9,34.4,29.2*
O=c1oc2cc(O)ccc2cc1-c1nc2c(s1)CCc1ccccc1-2,59.2*,46.9,88.9*,-4.3,-219.3,83.7*,176.1*,164.4*,84.2*,84.1*
Cc1nc(N)nc(N)c1/C=C/C(C)(C)c1ccc(Cl)cc1,53.5*,40.5,96.6*,6.0,2.1,91.3*,71.9*,41.8*,72.2*,48.0*
CCOC(=O)[C@]12CCCC=C1N(Cc1ccccc1)C(=O)[C@H](CC(=O)N1CCN(C(=O)c3ccco3)CC1)C2,-0.8,-19.1,0.4,x,x,x,x,x,x,x
S=C(NCc1ccccc1)NCc1ccc(CNC(=S)NCc2ccccc2)cc1,55.6*,65.1*,78.6*,15.4,-0.6,90.2*,51.1*,20.1*,62.7*,47.3*
O=C(NNC(=S)NC(=O)c1sc2ccccc2c1Cl)c1ccc(Cl)cc1,90.5*,49.9*,108.2*,16.4,5.1,19.6,163.0*,140.6*,106.5*,103.0*
